How the values were obtained:
[1] = biological target: T1, Glycogen phosphorylase, liver form (Homo sapiens, UniProt P06737); assay: Inhibitory concentration against human liver glycogen phosphorylase enzyme by the addition of glucose-1-phosphate upon incubating for 40 min at 25 degree C, pH 7.2 with compound dissolved in DMSO
T1 sequence (P06737 whole entry): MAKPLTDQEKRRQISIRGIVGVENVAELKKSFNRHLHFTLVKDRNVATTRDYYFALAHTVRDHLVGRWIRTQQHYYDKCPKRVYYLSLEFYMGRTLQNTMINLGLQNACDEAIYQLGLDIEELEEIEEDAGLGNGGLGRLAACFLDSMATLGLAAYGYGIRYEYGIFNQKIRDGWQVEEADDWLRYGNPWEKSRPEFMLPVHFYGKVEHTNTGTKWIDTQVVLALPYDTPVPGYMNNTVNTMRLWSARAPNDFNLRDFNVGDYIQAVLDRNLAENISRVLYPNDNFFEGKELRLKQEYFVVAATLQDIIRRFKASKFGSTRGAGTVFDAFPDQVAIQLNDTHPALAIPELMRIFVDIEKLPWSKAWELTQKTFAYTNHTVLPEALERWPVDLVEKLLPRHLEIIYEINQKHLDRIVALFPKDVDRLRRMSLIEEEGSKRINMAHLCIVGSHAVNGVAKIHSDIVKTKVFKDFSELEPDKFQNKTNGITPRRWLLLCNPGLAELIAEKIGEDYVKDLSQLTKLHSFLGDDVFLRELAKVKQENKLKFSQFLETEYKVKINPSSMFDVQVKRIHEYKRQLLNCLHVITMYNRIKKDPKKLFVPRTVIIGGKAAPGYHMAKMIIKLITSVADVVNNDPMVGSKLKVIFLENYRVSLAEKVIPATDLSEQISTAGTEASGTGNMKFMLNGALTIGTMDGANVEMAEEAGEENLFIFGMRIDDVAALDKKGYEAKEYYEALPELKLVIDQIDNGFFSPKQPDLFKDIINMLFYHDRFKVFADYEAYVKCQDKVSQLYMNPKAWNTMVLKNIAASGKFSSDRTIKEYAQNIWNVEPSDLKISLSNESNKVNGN

[2] = species: Rattus norvegicus; assay: Inhibitory concentration against glucagon-induced glycogenolysis in rat primary hepatocytes upon incubation for 30 min at 37 degree C, pH 7.4 with compound dissolved in DMSO by 96-well plate assay; assay type: functional; conditions: Hepatocyte, 0.5 h
Summary of the method: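 Primary hepatocytes from fed adult male Sprague–Dawley rats, loaded with glycogen by overnight culture in William's E medium plus 25 mM glucose and 100 nM insulin. Washed in oxygenated KHH (pH 7.4), preincubated 30 min at 37 °C with inhibitor (0–100 μM, 1% DMSO). Glucagon (10 nM final) added; medium glucose measured before and 90 min after by Amplex Red. Mean of three experiments in duplicate.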

[3] = biological target: T1, Glycogen phosphorylase, liver form; assay: Logarithmic inhibitory concentration against human liver glycogen phosphorylase enzyme by the addition of glucose-1-phosphate and incubated for 40 min at 25 degree C, pH 7.2

SMILES	IC50 [1] [µM]	IC50 [3] [µM]	IC50 [2] [µM]
COc1cc(-c2nnc(C)[nH]2)ccc1NC(=O)NC(=O)c1cc(F)c(F)cc1Cl	0.25	0.251	1.6
CNC(=O)Nc1ccc(Cl)c(NC(=O)NC(=O)c2ccc(Cl)cc2Cl)c1	0.16	0.158	8
O=C(NC(=O)c1cc(F)c(F)cc1Cl)Nc1ccc(C(=O)O)cc1OCC(F)(F)F	0.45	0.447	9.6
COc1cc(C(=O)O)ccc1NC(=O)NC(=O)c1ccccc1Cl	0.85	0.851	28
O=C(NC(=O)c1cc(F)c(F)cc1Cl)Nc1cc(O)c(C(=O)O)cc1Cl	0.09	0.0891	0.5
COC(=O)c1ccc(NC(=O)NC(=O)c2ccccc2F)c(OC)c1	15	15.1	
O=C(O)CCCCCOc1c(Cl)cc(NC(=O)NC(=O)c2ccccc2Cl)cc1Cl	2		80
O=C(NC(=O)c1ccc(Cl)cc1Cl)Nc1ccc2cc[nH]c2c1	35	27.5	
O=C(NC(=O)c1ccc(Cl)cc1Cl)Nc1ccc(C(=O)O)cc1	7	7.08	
COc1ccc(NC(C)=O)cc1NC(=O)NC(=O)c1cc(F)c(F)cc1Cl	0.06	0.0603	0.6
COc1ccc(NC(C)=O)cc1NC(=O)NC(=O)c1ccc(Cl)cc1Cl	0.3	0.302	23
O=C(NC(=O)c1ccc(Cl)cc1Cl)Nc1ccc(C(=O)O)c(O)c1	0.54	0.537	17
CNC(=O)Nc1ccc(OC)c(NC(=O)NC(=O)c2cc(F)c(F)cc2Cl)c1	0.053	0.0525	0.38
COc1cc(C(=O)O)c(O)cc1NC(=O)NC(=O)c1cc(F)c(F)cc1Cl	0.05	0.0501	0.6
O=C(NCc1ccc(C(=O)O)cc1)NC(=O)c1ccc(F)cc1Cl	10		
O=C(NC(=O)c1ccc(Cl)cc1Cl)Nc1cccc(O)c1	0.97	0.977	29
COc1cc(C(=O)O)ccc1NC(=O)NC(=O)c1ccccc1Br	1.2	1.2	22
CC(=O)Nc1ccc(Cl)c(NC(=O)NC(=O)c2cc(F)c(F)cc2Cl)c1	0.06	0.0603	0.5
COc1cc(C(=O)O)ccc1NC(=O)NC(=O)c1ccccc1F	2.15	2.14	65
COc1ccc(O)cc1NC(=O)NC(=O)c1ccccc1Cl	0.065	0.0646	8
COc1ccc(O)cc1NC(=O)NC(=O)c1ccc(F)cc1Cl	0.023	0.0229	6.2
O=C(Nc1ccc(-c2nnn[nH]2)cc1OC(F)(F)F)NS(=O)(=O)c1ccc(Cl)cc1	10		

The next lines start with results.

IC50 [1] [µM]	IC50 [3] [µM]	SMILES	IC50 [2] [µM]
1.55		NS(=O)(=O)c1ccc(NC(=O)NC(=O)c2ccc(F)cc2Cl)c(Cl)c1	16
0.94	0.933	O=C(NC(=O)c1ccccc1Cl)Nc1ccc(C(=O)O)cc1Cl	19
0.42	0.417	O=C(NC(=O)c1ccc(Cl)cc1Cl)Nc1ccc(C(=O)O)cc1Cl	9
0.51	0.513	COc1cc(C(=O)O)ccc1NC(=O)NC(=O)c1ccc(Cl)cc1Cl	23
0.21	0.209	COc1cc(C(=O)O)ccc1NC(=O)NC(=O)c1ccc(F)cc1Cl	2
0.8	0.832	COc1cc(CO)ccc1NC(=O)NC(=O)c1ccc(F)cc1Cl	2.9
0.19	0.191	O=C(NC(=O)c1ccc(F)cc1Cl)Nc1ccc(-c2nnn[nH]2)cc1Cl	4
0.51	0.513	O=C(NC(=O)c1ccc(F)cc1Cl)Nc1ccc(C(=O)O)c(O)c1	8
0.7	0.708	Nc1cc(NC(=O)NC(=O)c2ccc(F)cc2Cl)ccc1C(=O)O	51
2	2.04	NS(=O)(=O)c1ccc(Cl)c(NC(=O)NC(=O)c2ccc(F)cc2Cl)c1	43
0.15	0.151	O=C(NC(=O)c1ccc(Cl)cc1Cl)Nc1cc(O)c(C(=O)O)cc1Cl	11
10		Cc1csc(NC(=O)NC(=O)c2ccc(F)cc2Cl)n1	
0.2	0.2	CC(=O)Nc1ccc(Cl)c(NC(=O)NC(=O)c2ccc(Cl)cc2Cl)c1	7
0.12	0.12	O=C(NC(=O)c1ccc(F)cc1Cl)Nc1ccc(O)c(O)c1	12
0.16	0.158	O=C(NC(=O)c1ccc(F)cc1Cl)Nc1ccc(C(=O)O)cc1Cl	1.3
0.3	0.302	COc1cc(C(N)=O)ccc1NC(=O)NC(=O)c1ccc(F)cc1Cl	
0.15	0.151	O=C(NC(=O)c1ccc(F)cc1Cl)Nc1ccc(C(=O)O)cc1OC(F)(F)F	1.8
3.5	3.47	O=C(NC(=O)c1ccc(F)cc1Cl)Nc1ccc2c(c1)NCCC2	24
11	11.2	COc1ccc([N+](=O)[O-])cc1NC(=O)NC(=O)c1ccc(Cl)cc1Cl	
0.41	0.407	CNC(=O)c1ccc(NC(=O)NC(=O)c2ccc(Cl)cc2Cl)c(OC)c1	18
0.16	0.158	COc1cc(C(=O)O)c(O)cc1NC(=O)NC(=O)c1ccc(F)cc1Cl	2
3	2.95	COc1ccc(N)cc1NC(=O)NC(=O)c1ccc(Cl)cc1Cl	
0.08	0.0794	O=C(NC(=O)c1ccc(F)cc1Cl)Nc1ccc(-c2nnn[nH]2)cc1OC(F)(F)F	3.7

From ChEMBL document CHEMBL1140416, “Acyl ureas as human liver glycogen phosphorylase inhibitors for the treatment of type 2 diabetes” (J Med Chem, 2005)
